In ChEMBL document CHEMBL4513216, “Probing the Open Global Health Chemical Diversity Library for Multistage-Active Starting Points for Next-Generation Antimalarials” (ACS Infect Dis, 2020):

Assay: Toxicity liver stage against HepG2, at 10uM
Type: cell-based
Parameters: test concentration 10 uM, cell line HepG2-A16-CD81EGFP
Settings: human, HepG2-A16-CD81EGFP cells; read-out: INHIBITION
How it was run: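 Uninfected HepG2-A16-CD81EGFP cells, 3 × 10^3 per well, 1536-well, plated on prespotted compound at 10 μM final, parasite-free screening media added to match infected plates; puromycin 10 μM positive, DMSO 0.5% negative; run in parallel with 48 h PbLuc assay at 37 °C, 5% CO2; viability by CellTiter-Glo luminescence, normalized to controls.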

Row | SMILES | cytotoxicity at 10 µM
1 | COc1ccc(CNC[C@H]2COCc3nc4cccnc4n32)cc1 | -0.61%
2 | CC(=O)N1CC[C@H]2CC(=O)N(C3CC3)CC[C@H]2C1 | -0.434%
3 | Cc1occc(=O)c1OCc1noc(C(=O)NC2CCCC2)n1 | 0.618%
4 | COc1cc2c(cc1OC)C(=O)C(Sc1nncn1C)C2 (centres undefined) | -5.65%
5 | Cc1cc(C(=O)Nc2n[nH]c(C3CC3)n2)c2c(C)noc2n1 | -1.86%
6 | CC(=O)c1c(C)nn(CC(=O)Nc2ccc(Br)cc2)c1C | -9.87%
7 | Cc1nccn1-c1ccc(=O)n(CCNC(=O)c2c(F)cccc2Cl)n1 | -9.98%
8 | COc1ccc(OC)c(-c2cc(C(=O)NCC3(CO)CC3)n(C)n2)c1 | -2.46%
9 | O=C(O)CC(CC(=O)NCCc1cccs1)c1cccs1 (centres undefined) | -11.4%
10 | COc1c2ccc(C(=O)NCCCn3ncccc3=O)cc2nn1C | 0.905%
11 | Cc1occc1C(=O)N1CCn2c(Cn3cncn3)cnc2C1C (centres undefined) | -5.17%
12 | CC(C)CCN1C2(CCN(C(=O)N(C)C)C2)c2ccccc2S1(=O)=O (centres undefined) | 2.11%
13 | Cc1cccc(C(=O)N2CCC3(CC(C(=O)N(C)C(C)C)=NO3)C2)c1 (centres undefined) | -127%
14 | CCOC(=O)N1CCN(c2nc(NCCO)c3ccccc3n2)CC1 | -1.32%
15 | Cc1ccc(N2N=C(C(=O)O)S(=O)(=O)c3cccnc32)cc1 | -8.87%
16 | CC(C)n1[nH]c(=O)c2c1NC(=O)CSC2c1ccc(OCC(N)=O)cc1 (centres undefined) | 8.46%
17 | COCC(=O)NCCn1ccc2c(OC)cccc21 | 3.07%
18 | c1ccc(O[C@H]2CC[C@H]3[C@H]2OCCN3Cc2nccs2)nc1 | -12.6%
19 | c1nc2c(c(C3CC3)n1)CCN(Cc1ccoc1)CC2 | -22.7%
20 | CC(C(=O)N1CCN(c2ccc(F)cc2)CC1)n1cc(Br)cn1 (centres undefined) | 9.35%
21 | COCCNC(=O)CN1CC=C(n2c(C)nc(=O)c3ccccc32)CC1 | -5.45%
22 | CC(=O)N1CCCC1(C(=O)N1CCCC1)c1cnccn1 (centres undefined) | 0.142%

Row | SMILES | cytotoxicity at 10 µM
23 | Cn1cnc(NC(=O)C2CC(=O)N(c3cccc(F)c3)C2)n1 (centres undefined) | 4.28%
24 | Cc1ccc(S(=O)(=O)N2CC[C@@H]3C[C@H](NC(=O)c4n[nH]cc4Cl)[C@@H]32)cc1 | 4.31%
25 | COCC(=O)N[C@@H]1CN(Cc2c[nH]nc2-c2cccs2)C[C@H]1O | 1.48%
26 | COc1ncc(CN2CCCC(c3[nH]ncc3S(C)(=O)=O)C2)cn1 (centres undefined) | 7.24%
27 | COCCOCCSc1nnc(Cc2ccccc2F)o1 | 14.5%
28 | CCN(CCO)Cc1ccc(Br)c2cccnc12 | 1.95%
29 | Cc1nccn1-c1ccc(NS(=O)(=O)c2cccnc2)cn1 | -4.73%
30 | CCn1ccnc1CN1CCCN(C(=O)C2(C#N)CCCCC2)CC1 | 3.75%
31 | O=c1[nH]c(=O)n(CC(O)c2ccccc2Cl)cc1Cl (centres undefined) | 9.71%
32 | Cc1ccc(C(=O)N2CCN(c3ncnc4nc(N)ccc34)CC2)o1 | 7.55%
33 | Cc1nnc(C(C)N2CCN(Cc3noc(C(C)(C)C)n3)CC2)o1 (centres undefined) | -13.3%
34 | CC1CN(C)CCN1C(=O)c1cccn1Cc1cccs1 (centres undefined) | -14.1%
35 | Cc1ccc(S(=O)(=O)N(C)CC(C)O)c(F)c1 (centres undefined) | -11.4%
36 | CC(C)CC(CCO)CNC(=O)N1CCOC2(CCCC2)C1 (centres undefined) | 6.37%
37 | CCc1noc(C(C)N2CCN(CCc3ccncc3)CC2)n1 (centres undefined) | 1.6%
38 | Cc1ccc(C(NC(=O)CN2CCc3c(ncn3C)C2)C2CC2)cc1 (centres undefined) | -2.43%
39 | CCc1ncnc(N2CCOCC2CCO)c1F (centres undefined) | -2.56%
40 | Cc1nnc(NCC2(c3ccccc3)CCOCC2)c(C#N)c1C | 7.35%
41 | Cc1ccc(CNC(=O)NC2CCCN(c3ncccn3)C2)cn1 (centres undefined) | 3.08%
42 | CN(Cc1nccn1CC(F)(F)F)C(=O)c1ccc2c(c1)OCO2 | 1.09%
43 | COCCCn1ccc(NC(=O)NCCCNc2ccccc2)n1 | 4.97%
44 | Cc1ncsc1CNC(=O)N1CCN(Cc2ccccc2)CC1C (centres undefined) | -131%

Row | SMILES | cytotoxicity at 10 µM
45 | Cn1nnc2c1CCN(C(C(=O)N1CCCCC1)c1ccccc1)C2 (centres undefined) | -2.56%
46 | O=c1oc2ccccc2n1CCCN1CCCC1c1ccc(O)cc1 (centres undefined) | 7.87%
47 | O=C(CCn1nnc2ccccc2c1=O)N(CC1CCOC1)C1CC1 (centres undefined) | -8.5%
48 | COCCn1cc(NCc2cn(C)nc2-c2ccncc2)cn1 | 2.03%
49 | c1cnn(CCNCCCOc2ccc3c(c2)OCO3)c1 | 7.61%
50 | Cc1cccc(N2CCN(C(=O)Cc3ccccc3O)C(C)C2)n1 (centres undefined) | 13.5%
51 | c1ccc2[nH]c(C3CCN(Cc4nnc(C5CC5)o4)CC3)nc2c1 | 0.152%
52 | COc1cc(C)nc(N2CCN(C(=O)CCc3nccs3)CC2)n1 | -15.8%
53 | c1ccc(CO[C@@H]2CN(Cc3ccoc3)[C@@H]3COC[C@@H]32)nc1 | -105%
54 | CCN(Cc1nccn1C)C(=O)c1ccc(NCc2ccccc2)nc1 | -14.3%
55 | O=C(c1ccc[nH]1)N1CCc2ccc(S(=O)(=O)N3CCOCC3)cc2C1 | 3.99%
56 | CCn1cc(CN2CCC(CN3CCCCC3)CC2)cc1C#N | -5.77%
57 | CN(CCC(O)c1ccccc1)c1cc(C2CC2)ncn1 (centres undefined) | -141%
58 | COCCNCC1(O)CCCN(Cc2ccc(F)c(F)c2)C1=O (centres undefined) | 3.93%
59 | O=C(CCCn1cncn1)N1CCC2(CCCN(CC3CC3)C2=O)C1 (centres undefined) | -0.611%
60 | CCc1cc(N2C[C@H](C3CC3)[C@@H](N)C2)nc(N2CCOCC2)n1 | -1.47%
61 | CCCc1cc(C(=O)N(C)Cc2cccc3cnccc23)n(C)n1 | 0.109%
62 | N#Cc1cccc(N2CCC3(CCC(=O)N(CC4CCCO4)C3)CC2)n1 (centres undefined) | 4.11%
63 | O=C(NCCc1csc(-c2cnccn2)n1)c1cnn[nH]1 | 6.46%
64 | CC(C)[C@H]1CN(Cc2ccncc2)C[C@@H]1NC(=O)C1(C#N)CCOCC1 | -4.81%
65 | CC(C)n1cnnc1CCNCc1cn(CCC(N)=O)c2ccccc12 | -3.81%
66 | CCNc1ncc(C(=O)N2Cc3nc(C)[nH]c(=O)c3C2)cn1 | -2.19%

Row | SMILES | cytotoxicity at 10 µM
67 | C/C(=C\c1ccco1)CN(C)C(C)Cc1ccccn1 (centres undefined) | 1.89%
68 | O=C1O[C@@H]2CN(Cc3ccccc3)C[C@@H]2N1CCCN1CCOCC1 | -1.18%
69 | c1cnn(Cc2nnc(C3CCN(C4CCOCC4)CC3)n2C2CC2)c1 | -15.2%
70 | CC(=O)NCCC1CCCCN1S(=O)(=O)c1cccc(C#N)c1 (centres undefined) | -10.8%
71 | CCn1c(Cn2cncn2)nnc1C1CCN(Cc2ccc(C)o2)CC1 | -12.9%
72 | COCc1cn([C@@H]2c3ccccc3C3(CCNCC3)[C@H]2O)nn1 | 1.2%
73 | CSCCC(=O)N1CCC(Oc2cc(C)ccc2F)(C(=O)O)CC1 | -6.02%
74 | O=C(c1coc(COc2cccc(F)c2)n1)N1CC[C@H](O)[C@@H](O)C1 | -11%
75 | CN(C(=O)C1CCCCC1)[C@@H]1CCC[C@@H](N2CCOCC2)[C@@H]1O | -6.33%
76 | O=C(CN1CCOC(Cn2cccn2)C1)NCCc1cccs1 (centres undefined) | -11.3%
77 | Cc1cccc(OCCNC(=O)CN2CCCC2c2noc(C)n2)c1 (centres undefined) | -8.6%
78 | Cc1nc2n(n1)CC(NCC(=O)Nc1cc(C)on1)CC2 (centres undefined) | -12.8%
79 | O=C(CCc1nc(-c2ccccn2)no1)N1CCCC1c1ccsc1 (centres undefined) | -14.6%
80 | c1ccc(-n2ccc(CN3CCOC(Cn4cncn4)C3)n2)cc1 (centres undefined) | 0.561%
81 | CC(NC(=O)NCCCc1n[nH]c(N)c1C#N)c1ccc(Cl)cc1 (centres undefined) | -12.5%
82 | Cc1cn2nc(N3CCN(Cc4cc(C)on4)CC3)sc2n1 | -12.1%
83 | c1cnnc(N2CCCC2CNc2cnc3ccccc3n2)c1 (centres undefined) | 1.53%
84 | CCOCC(O)CN1CCN(C(=O)c2cnc3n[nH]c(C)c3c2)CC1 (centres undefined) | -7.69%
85 | COc1ccc(Cl)cc1C(=O)N1CCCC(n2nc(C)nc2C)C1 (centres undefined) | -4.53%
86 | COc1ccc(C2CCCN2C(=O)c2csc(NC(C)=O)n2)cc1 (centres undefined) | -5.82%
87 | CC(NC(=O)Nc1cccnc1N1CCCC1)c1nncn1C (centres undefined) | -10.1%
88 | COc1cccc(CCC(=O)N2CCCC(n3cc(C)cn3)C2)c1 (centres undefined) | 4.28%

Row | SMILES | cytotoxicity at 10 µM
89 | CCn1cc(CN2CCCN(C(=O)Cc3ccc(C)nc3)CC2)cn1 | -3.87%
90 | OCC1CCCN1c1cc(N2CCN(c3ccccn3)CC2)ncn1 (centres undefined) | 3.97%
91 | Cc1occc1C(=O)N1CCc2c(CNS(C)(=O)=O)cncc2C1 | 8.68%
92 | O=C1CCCN1Cc1nnn2c1CN(c1cccnc1)CCC2 | 3.48%
93 | CCOCC1CN(C(=O)c2cnccn2)Cc2cnn(CC3CC3)c21 (centres undefined) | -69.6%
94 | COc1cc(COCC2CCN(Cc3ccccn3)CC2)cc(OC)c1 | -3.36%
95 | CC(=O)NCC(=O)N1CCOC2(CCCN(c3cccnc3)C2)C1 (centres undefined) | -12.8%
96 | Cc1noc(C)c1CN1CC[C@H]2[C@@H]1CCC(=O)N2CC1CCOCC1 | -1.38%
97 | c1cncc(CN2CCC(c3ccc4c(c3)OCO4)CC2)c1 | -0.415%
98 | CS(=O)(=O)NC[C@]12COC[C@H]1CN(CC1CCCC1)C2 | 1.52%
99 | COCC1CC2(CCN(C(=O)c3cc(C)oc3C)CC2)CN1C(C)C (centres undefined) | -11.4%
100 | Cn1cc(C[C@H]2[C@H](O)CCN2CC2CCOCC2)cn1 | -65.7%
101 | O=C(c1cocn1)N1C[C@@H]2CN(CC3CC3)CCO[C@@H]2C1 | -2.29%
102 | CN(C)C(=O)N1Cc2ncn(C)c2C(COCC2CCOCC2)C1 (centres undefined) | -69.9%
103 | CC(=O)NCC(=O)N1CCN(CCN(C)C)c2ncccc2C1 | -104%
104 | O=C(O)c1c(-c2cccnc2)ncc2c1CCN(Cc1cccnc1)C2 | -3.14%
105 | NC(=O)COc1ccc(CNCc2ccc(F)cc2F)cc1 | -14.4%
106 | COc1ccc(CC(=O)N2Cc3nccn3CC(CN(C)C)C2)cc1 (centres undefined) | -116%
107 | O=C(C1CC=CC1)N1CCc2c(COCc3ccncc3)cncc2C1 | -7.79%
108 | O=C1CO[C@@H]2CN(Cc3ccsc3)C[C@H]2N1Cc1ccncc1 | -73%
109 | O=C(NC[C@H]1OC[C@@H]2CCN(Cc3ccco3)C[C@@H]21)c1ccnnc1 | -143%
